Converted amounts (≈) assume the structure as drawn.
Columns and labels:
[1] = Cytotoxicity against HEL cells assessed as inhibition of cell proliferation; assay type: cell-based; settings: human
[2] = Stability of the compound assessed as conversion of prodrug to 3-[(2R,4S, 5R)-4-hydroxy-5-(hydroxymethyl)oxolan-2-yl]-6-(4-pentylphenyl)furo[2, 3-d]pyrimidin-2-one in presence of Dipeptidyl-peptidase 4 and 20 % bovine serum; assay type: physicochemical; settings: cattle
How it was run: (§1)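 Prodrug at 50 μM in PBS (0.1% DMSO) at 37 °C; reaction started with purified CD26 (1.5 mU) or 20% human or bovine serum in PBS. Aliquots taken at time points were quenched in cold methanol on ice, centrifuged, and the supernatant analysed by reverse-phase RP-8 HPLC (NaH2PO4/heptanesulfonic acid pH 3.2 versus acetonitrile gradient) for prodrug, intermediates and parent.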

[3] = Stability of the compound assessed as conversion of prodrug to 3-[(2R,4S, 5R)-4-hydroxy-5-(hydroxymethyl)oxolan-2-yl]-6-(4-pentylphenyl)furo[2, 3-d]pyrimidin-2-one in presence of Dipeptidyl-peptidase 4; assay type: physicochemical; how it was run: as §1
[4] = Aqueous solubility of the compound at 25 DegC after 24 hrs; assay type: physicochemical; settings: water
How it was run: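 Thermodynamic water solubility was measured at 25 °C after 24 h, typically as the mean of two measurements (variation <20%).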

[5] = Cytotoxicity against HEL cells assessed as alteration of cell morphology; assay type: cell-based; settings: human
How it was run: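 Uninfected HEL fibroblasts were exposed to the test compounds. MCC is the minimal concentration giving microscopically detectable alteration of cell morphology.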

Human alphaherpesvirus 3 [6] = experiment: Antiviral activity against Varicella zoster virus YS infected in HEL cells assessed as reduction in virus induced cytopathicity; assay type: functional, organism-based; settings: Human alphaherpesvirus 3, YS
How it was run: (§2)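 Confluent HEL fibroblast monolayers were infected with 20 PFU of VZV (Oka or YS strain). After 1-2 h adsorption, residual virus was removed and varying compound concentrations were added. Plaque formation was scored when untreated infected controls reached completion.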

[7] = Chemical stability of the compound in PBS buffer at pH 7.4 assessed as compound remaining after 24 hrs by HPLC; assay type: physicochemical; settings: read-out: Stability
How it was run: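 Prodrug was held in PBS pH 7.4 at room temperature for 24 h. Percent intact prodrug was determined by HPLC.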

[8] = Stability of the compound assessed as conversion of prodrug to 3-[(2R,4S, 5R)-4-hydroxy-5-(hydroxymethyl)oxolan-2-yl]-6-(4-pentylphenyl)furo[2, 3-d]pyrimidin-2-one in presence of Dipeptidyl-peptidase 4 and 20 % human serum; assay type: physicochemical; how it was run: as §1
Human alphaherpesvirus 3 [9] = experiment: Antiviral activity against Varicella zoster virus OKA infected in HEL cells assessed as reduction in virus induced cytopathicity; assay type: functional, organism-based; settings: Human alphaherpesvirus 3, OKA; how it was run: as §2
Mus musculus = experiment: Bioavailability in mouse assessed as fold increase in 3-[(2R,4S, 5R)-4-hydroxy-5-(hydroxymethyl)oxolan-2-yl]-6-(4-pentylphenyl)furo[2, 3-d]pyrimidin-2-one level within 0 to 180 mins administered by oral gavage; assay type: ADME, organism-based; settings: in vivo
How it was run: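 Female mice received equimolar single oral gavage doses (parent […]) in 0.5% carboxymethylcellulose. Three mice per time point were sacrificed at 15, 30, 45, 60, 90, 120 and 180 min. Plasma was analysed for parent compound by HPLC with fluorescence detection, using relative peak areas. Fold increase in parent plasma levels over 0-180 min was calculated relative to the parent compound.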

[10] = Aqueous solubility of the compound at 25 DegC after 4 hrs; assay type: physicochemical; settings: water
Caco-2 = experiment: Stability in human CaCo-2 cells assessed as appearance of 3-[(2R,4S, 5R)-4-hydroxy-5-(hydroxymethyl)oxolan-2-yl]-6-(4-pentylphenyl)furo[2, 3-d]pyrimidin-2-one at the apical side of the cell; assay type: ADME, cell-based; settings: in the assay text read “basolateral side” for “apical side”
How it was run: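 CaCo-2 cells were seeded at 1.5 × 10⁵ cells/well in upper cups of dual-chamber 24-well trays in DMEM with 10% FBS and grown to confluence (~3 days). Upper medium was replaced with DMEM containing compound at 100 μM; bottom medium was replaced with PBS. Upper and bottom cups were sampled at 0-7 and 24 h into cold methanol and analysed by HPLC.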

[11] = Stability of the compound assessed as conversion of prodrug to 3-[(2R,4S, 5R)-4-hydroxy-5-(hydroxymethyl)oxolan-2-yl]-6-(4-pentylphenyl)furo[2, 3-d]pyrimidin-2-one in presence of Dipeptidyl-peptidase 4, 20 % murine serum and 2.5 uM DPPIV inhibitor vildagliptin; assay type: physicochemical; settings: mouse
How it was run: (§3)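 Prodrug conversion by purified DPPIV/CD26 or by human, bovine or murine serum (20% in PBS) was run with varying concentrations of vildagliptin. Prodrug, intermediate and parent were quantified by HPLC.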

[12] = Stability of the compound assessed as conversion of prodrug to 3-[(2R,4S, 5R)-4-hydroxy-5-(hydroxymethyl)oxolan-2-yl]-6-(4-pentylphenyl)furo[2, 3-d]pyrimidin-2-one in presence of Dipeptidyl-peptidase 4, 20 % human serum and 2.5 uM DPPIV inhibitor vildagliptin; assay type: physicochemical; how it was run: as §3
[13] = Stability of the compound assessed as conversion of prodrug to 3-[(2R,4S, 5R)-4-hydroxy-5-(hydroxymethyl)oxolan-2-yl]-6-(4-pentylphenyl)furo[2, 3-d]pyrimidin-2-one in presence of Dipeptidyl-peptidase 4, 20 % bovine serum and 2.5 uM DPPIV inhibitor vildagliptin; assay type: physicochemical; settings: cattle; how it was run: as §3
[14] = Stability of the compound assessed as conversion of prodrug to 3-[(2R,4S, 5R)-4-hydroxy-5-(hydroxymethyl)oxolan-2-yl]-6-(4-pentylphenyl)furo[2, 3-d]pyrimidin-2-one in presence of Dipeptidyl-peptidase 4 and 2.5 uM DPPIV inhibitor vildagliptin; assay type: physicochemical; how it was run: as §3

Structure (SMILES) | CC50 [1] [µM] | Activity [2] | Activity [3] | solubility at 24 h [4] [mg/mL] | MCC [5] [µM] | EC50 (Human alphaherpesvirus 3 [6]) [µM] | remaining at 24 h [7] [%] | Activity [8] | EC50 (Human alphaherpesvirus 3 [9]) [µM] | fold change (FC) (Mus musculus) | solubility at 4 h [10] [mg/mL] | Activity (Caco-2) | Activity [11] | Activity [12] | Activity [13] | Activity [14]
CCCCCc1ccc(-c2cc3cn([C@H]4C[C@H](O)[C@@H](COC(=O)[C@@H](NC(=O)[C@@H]5CCCN5C(=O)[C@@H](N)CC(=O)O)C(C)C)O4)c(=O)nc3o2)cc1 | 52 | Not Active | Active | 15 (≈ 21.1 mM) | > 5 | 0.073 | > 95 | Not Active | 0.032 | – | – | – | – | – | – | –
CCCCCc1ccc(-c2cc3cn([C@H]4C[C@H](OC(=O)[C@@H](NC(=O)[C@@H]5CCCN5C(=O)[C@@H](N)C(C)C)C(C)C)[C@@H](CO)O4)c(=O)nc3o2)cc1 | 17 | – | – | 5.2 (≈ 7.49 mM) | 60 | 0.016 | > 95 | – | 0.018 | 7 | – | – | – | – | – | –
CCCCCc1ccc(-c2cc3cn([C@H]4C[C@H](OC(=O)[C@@H](NC(=O)[C@@H]5CCCN5C(=O)[C@@H](N)C(C)C)C(C)C)[C@@H](COC(=O)[C@@H](NC(=O)[C@@H]5CCCN5C(=O)[C@@H](N)C(C)C)C(C)C)O4)c(=O)nc3o2)cc1 | 50 | – | – | 77 (≈ 77.8 mM) | > 5 | 0.26 | > 95 | – | 0.127 | 12 | – | – | – | – | – | –
CCCCCc1ccc(-c2cc3cn([C@H]4C[C@H](O)[C@@H](COC(=O)[C@H](C)NC(=O)[C@@H]5CCCN5C(=O)[C@@H](N)C(C)C)O4)c(=O)nc3o2)cc1 | 44 | Active | – | – | > 0.5 | 0.003 | 74 | Active | 0.006 | – | 6.1 (≈ 9.16 mM) | – | – | – | – | –
CCCCCc1ccc(-c2cc3cn([C@H]4C[C@H](O)[C@@H](COC(=O)[C@H](Cc5ccccc5)NC(=O)[C@@H]5CCCN5C(=O)[C@@H](N)C(C)C)O4)c(=O)nc3o2)cc1 | 40 | Active | – | – | > 0.5 | 0.01 | 52 | Active | 0.013 | – | 1.1 (≈ 1.48 mM) | – | – | – | – | –
CCCCCc1ccc(-c2cc3cn([C@H]4C[C@H](O)[C@@H](CO)O4)c(=O)nc3o2)cc1 [CF1743] | – | – | – | 0.018 (≈ 0.0452 mM) | > 20 | – | – | – | – | – | – | – | – | – | – | –
CCCCCc1ccc(-c2cc3cn([C@H]4C[C@H](O)[C@@H](COC(=O)[C@H](CC(C)C)NC(=O)[C@@H]5CCCN5C(=O)[C@@H](N)C(C)C)O4)c(=O)nc3o2)cc1 | 31 | Active | – | – | > 0.5 | 0.006 | 69 | Active | 0.009 | 11 | 14 (≈ 19.8 mM) | – | – | – | – | –
CCCCCc1ccc(-c2cc3cn([C@H]4C[C@H](O)[C@@H](COC(=O)[C@@H](NC(=O)[C@@H]5CCCN5C(=O)[C@@H](N)C(C)C)C(C)C)O4)c(=O)nc3o2)cc1 | > 100 | – | – | 1.2 (≈ 1.73 mM) | > 2 | 0.154 | > 95 | – | 0.089 | 13 | – | Active | Not Active | Not Active | Not Active | Not Active
CCCCCc1ccc(-c2cc3cn([C@H]4C[C@H](O)[C@@H](COC(=O)[C@@H](NC(=O)[C@@H]5CCCN5C(=O)[C@@H](N)CC(N)=O)C(C)C)O4)c(=O)nc3o2)cc1 | 56 | – | Active | 39 (≈ 55 mM) | > 5 | 0.085 | > 95 | – | 0.042 | – | – | – | – | – | – | –
CCCCCc1ccc(-c2cc3cn([C@H]4C[C@H](O)[C@@H](COC(=O)[C@@H](NC(=O)[C@@H]5CCCN5C(=O)[C@@H](N)CCCCN)C(C)C)O4)c(=O)nc3o2)cc1 | 29 | – | Active | 55 (≈ 76.1 mM) | > 5 | 0.022 | > 95 | – | 0.018 | 15 | – | – | – | – | – | –

Source: ChEMBL document CHEMBL1687922, “Dipeptidyl peptidase IV dependent water-soluble prodrugs of highly lipophilic bicyclic nucleoside analogues” (J Med Chem, 2011)
